Screens deposited in PubChem by several laboratories.
Insulin prom up – MIN6 insulin promoter up-regulation; MIN6 insulin promoter-GFP reporter, high-content imaging; active compounds read high; z-score at 5 µM; hit rate 0.3% among 190,000; AID 1625;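 active = z-score above 3 at 5 µM with at least 500 cells counted in the well; inconclusive = wells under 500 cells, flagged as cytotoxic or low count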
NPY1 pot ag – potentiates or activates human NPY-Y1 receptor. hit rate 0.37% among 220,000. AID 1304. activation, % at 3.6 µM. P25929. NPY-Y1 expressing cells, potentiator/agonist activation; in the data active = activation above about 33%, passing the limit was not always enough;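 also: cells stimulated with NPY at EC10 then isoproterenol at EC100; 0% = low agonist plus stimulus and 100% = saturating agonist plus stimulus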
Target sequence (P25929 whole entry, looked up): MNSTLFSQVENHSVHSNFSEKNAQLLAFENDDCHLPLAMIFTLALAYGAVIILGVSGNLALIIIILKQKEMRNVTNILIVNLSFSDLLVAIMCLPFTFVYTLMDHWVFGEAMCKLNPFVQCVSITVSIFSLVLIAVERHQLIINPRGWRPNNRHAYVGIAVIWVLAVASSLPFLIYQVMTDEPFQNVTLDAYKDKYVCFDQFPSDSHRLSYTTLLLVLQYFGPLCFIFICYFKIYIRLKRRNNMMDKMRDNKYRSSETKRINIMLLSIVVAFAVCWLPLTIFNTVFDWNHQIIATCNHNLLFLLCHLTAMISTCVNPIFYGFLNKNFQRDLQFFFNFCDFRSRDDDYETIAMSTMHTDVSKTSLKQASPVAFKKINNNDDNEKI
NPY-Y1 antag – blocks the human neuropeptide Y Y1 receptor; P25929; HEK293-CNG Y1 cells, membrane potential fluorescence; NPY at EC95, then isoproterenol; inhibition, % at 3.6 µM; hit rate 1% among 200,000;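 active = inhibition above the campaign mean inhibition of all tested compounds plus 3 SD, cut at about 20% in these data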;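 also: 0% = DMSO wells given NPY plus isoproterenol and 100% = isoproterenol alone without NPY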
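Assay system: HEK293 Y1/CNG channel cell line; Doses: single compound dose of 3.6 µM, 0.4% DMSO; Timing: dye 3 h, compound 60 min room temperature, stimulation 45 min; Technique: Membrane-potential fluorescent dye readout; Measure: % inhibition of NPY effect.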
NPY-Y2 PAM-ag – human NPY-Y2 potentiation or agonism, primary screen | activation, % at 3.6 µM | cells expressing NPY-Y2, potentiator/agonist read-out | hit rate 0.45% among 220,000 | P49146; in the data active = activation above about 27%;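 also: cells stimulated with NPY near EC25 plus isoproterenol at EC100; 0% = vehicle plus submaximal agonist and 100% = vehicle plus saturating agonist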
NPY Y2 blocker – NPY-Y2 (human) receptor antagonism | inhibition, % at 2.7 µM | hit rate 0.99% among 140,000 | P49146 | NPY-Y2 expressing cells, antagonist mode; in the data active = inhibition above about 17%;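 also: 0% = vehicle with agonist challenge and 100% = reference antagonist with challenge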
Insulin prom inh – TRM-6 insulin promoter activity inhibition; inhibition, % at 2 µM; hit rate 0.9% among 130,000; TRM-6 cells (human fetal islet line), insulin promoter-eGFP reporter, imaging; reporter expression induced with tamoxifen; AID 1273;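 active = inhibition above the mean plus 3 SD, with well images judged a real hit on visual review, cut at about 60% in these data, passing the limit was not always enough; inconclusive = inhibition over the cutoff but images rejected on review; inactive = inhibition not above the cutoff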
NPY-Y1 antag ct – counter-screen for NPY-Y2 antagonists: human NPY-Y1 antagonism. shares compounds with NPY Y2 blocker. cell-based NPY-Y1 antagonism counterscreen. inhibition, % at 3.6 µM. hit rate 19% among 710. AID 1256; in the data active = inhibition above about 20%;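 also: cells challenged with NPY then isoproterenol with cAMP sensed through a CNG channel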
NPY-Y2 ant conf – human NPY-Y2 antagonism, confirmation. AID 1257. shares compounds with NPY Y2 blocker. inhibition, % at 2.8 µM. HEK293 NPY-Y2 CNG channel, membrane potential fluorescence. hit rate 32% among 710;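 active = mean inhibition of triplicate wells above the hit cutoff set in the primary screen, cut at about 17% in these data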;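 also: 0% = DMSO with NPY challenge and 100% = BIIE0246 high control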
Starred values were filed as active, the others as inactive; ? = inconclusive; nt = not tested or not shown. Shown are actives, neighbours in structure and some others; about 2.5% of the full set was active somewhere.

SMILES	Insulin prom up	NPY1 pot ag	NPY-Y1 antag	NPY-Y2 PAM-ag	NPY Y2 blocker	Insulin prom inh	NPY-Y1 antag ct	NPY-Y2 ant conf
CN(C)CCOC(C1CCCCC1)C1CCCCC1	0.68	-34	18	-14	27*	-18	12	16
O=[N+]([O-])c1ccc(S(=O)(=O)Nc2nc3ccccc3nc2Nc2ccccc2)cc1	-0.28	26	-3	1	nt	-45	nt	nt
O=C1CSC(=Nc2ccc(Cl)cc2)N1Cc1cccnc1	0.48	1	nt	-10	nt	nt	nt	nt
COc1ccc(C(=O)N/C(=C/c2cccs2)C(=O)NCCCn2ccnc2)cc1OC	nt	-3	-2	-1	22*	17	-2	4
Cc1cc(N2CCC(C)CC2)nc(NCc2ccccc2)n1	-2.8	-37	14	-20	17*	-107	33*	33*
CC(C)c1ccc(/C=C/C(=O)N2CCc3ccccc3C2)cc1	1.3	-8	3	-8	18*	nt	29*	25*
CCOC(=O)C1CCC(CN(Cc2ccccc2C)S(=O)(=O)c2ccc([N+](=O)[O-])cc2)CC1 (configuration not stated)	-0.26	-7	-6	11	-1	21	nt	nt
C=CCNC(=O)c1ccc2c(=O)n(CCCN3CCCC3=O)c(=S)[nH]c2c1	-0.87	1	5	-3	nt	20	nt	nt
N#Cc1nc(-c2ccc(Cl)cc2)oc1NCc1cccc2c1OCO2	-1	-38	12	-7	20*	69	21*	20*
Cc1cccc2cc(-c3nc4c(C)cccn4c3NCc3ccco3)c(=O)[nH]c12	-0.43	-17	3	-6	4	0	nt	nt
CCOC(=O)c1ccccc1NC(=O)CSc1nnc(COc2ccccc2C)n1C	0.43	-17	14	-17	19*	-22	17	11
COc1ccc(Cn2c(-c3ccc(OC)cc3)nc3ccccc32)cc1	-1.1	-8	8	-13	21*	-9	12	6
C/C(=N/NS(C)(=O)=O)c1ccc2ccccc2c1	0.58	-10	1	-3	17*	7	8	5
CCOC(=O)CC(NC(=O)C1c2ccccc2Oc2ccccc21)c1ccccc1Cl (configuration not stated)	nt	-21	3	8	18*	-50	12	7
Cc1ccc(-c2cc(C(=O)NCc3ccc4c(c3)OCO4)no2)cc1	-0.03	-41	17	-12	18*	-288	14	10
COc1cc(CCCN2C(N)=NC[C@@H]2Cc2ccc(O)cc2)cc(OC)c1OC	-0.73	nt	nt	nt	nt	nt	nt	nt
O=C(C(Sc1ccccc1)c1ccccc1)N1CCN(c2ccccc2)CC1 (configuration not stated)	-0.91	-3	12	0	19*	-31	16	9
O=C(NNc1ccc(Cl)nn1)c1ccc(Cl)cc1	-0.53	9	1	3	0	nt	nt	nt
COC(=O)c1sccc1NC(=S)N1CCN(c2ccccc2F)CC1	0.01	-7	5	-16	18*	nt	13	11
Clc1ccc(OCc2cc(-c3ccccc3)no2)cc1Cl	0.05	-30	8	-33	23*	-159	39*	39*
O=C(O)c1ccc(Cn2c(SCc3cc(=O)n4cc(Br)ccc4n3)nc3ccsc3c2=O)cc1	1.7	26	-2	10	nt	18	nt	nt
O=C(O)CSc1nnc(-c2ccc3c(c2)OCO3)o1	-0.05	-32	14	-22	31*	11	18	18*
CC(C)NC(=O)/C(C#N)=C/c1ccc(N(C)C)o1	nt	14	nt	12	nt	nt	nt	nt
CCCCn1c(-c2sccc2C)n[nH]c1=S	-0.15	15	3	-4	nt	nt	nt	nt
O=C(OCC1CC(c2ccccc2)=NO1)c1ccc(Br)cc1 (configuration not stated)	1	-2	2	6	18*	nt	13	14
SMILES	Insulin prom up	NPY1 pot ag	NPY-Y1 antag	NPY-Y2 PAM-ag	NPY Y2 blocker	Insulin prom inh	NPY-Y1 antag ct	NPY-Y2 ant conf
Oc1cccc(-c2nc3ccc4ccccc4c3c3c2CCC3)c1	-0.12	-30	16	-36	30*	-21	10	32*
COc1ccc(N2CCN(c3oc(Cc4ccccc4)nc3C#N)CC2)cc1	-0.23	-11	15	-11	16	-8	nt	nt
N#Cc1c(NC(=O)C2CC(Cl)=CCC2C(=O)O)sc2c1CCCC2 (configuration not stated)	0.99	5	7	-12	nt	nt	nt	nt
CCCC(c1nnnn1C(C)(C)CC)N1CCN(C2CCCC2)CC1 (configuration not stated)	-1.6	-21	19	-23	25*	-13	15	8
COC(=O)C1=C(C(=O)OC)SC2(S1)C(C(=O)OC)=C(C(=O)OC)SC1=C2c2cccc(C)c2NC1(C)C	0.1	7	5	-3	18*	-364	9	33*
CCOC(=O)c1c(-c2ccc(C)o2)csc1NC(=O)CN1CCOCC1	0.26	5	4	-9	6	-40	nt	nt
CCOC(=O)C1(CCCc2ccccc2)CCN(C(=O)CCCn2cncn2)CC1	-0.16	7	3	-1	nt	nt	nt	nt
Clc1ccc(SCc2cc(-c3ccc(Cl)cc3)on2)cc1	0	-60	16	1	17	-13	nt	nt
COC(=O)c1c(NC(=O)CN2CCC(C(N)=O)CC2)c2c(C)cccc2n1C	0.42	10	8	4	-2	nt	nt	nt
CC(C)(C)NC(=O)C(c1cccnc1)N(C(=O)c1ccc(Cl)nc1)C1CCCC1 (configuration not stated)	1.3	2	4	-4	nt	-67	nt	nt
COc1ccc(-c2csc(Nc3cccnc3)n2)cc1	-0.49	13	-11	29	-8	45	nt	nt
CCN(CC)CC#CCC(C)(c1ccccc1)c1ccccc1	0.03	-54	12	-26	18*	-8	13	21*
CCC(C)(C)n1nnnc1CN(Cc1ccco1)Cc1cc2cc3c(cc2[nH]c1=O)OCO3	nt	-27	4	1	4	-67	nt	nt
Cc1ccc(N=Nc2c(N)nn3c(N)c(C#N)c(C)nc23)cc1	nt	-10	4	0	nt	47	nt	nt
Cc1cc(C(C)(C)C)oc1C(=O)N(CC(=O)NC1CCCC1)c1c(C)cccc1C	-0.94	12	10	-8	10	13	nt	nt
Cc1cccc(OCCCSc2nc3ccc(C)cc3[nH]2)c1	-0.36	-35	16	-31	17*	0	12	17
CC(C)N(C(=O)CSc1nc2ccccc2n1Cc1ccccc1F)C(C)C	-0.98	-14	13	3	17*	-221	14	6
Cc1nc(-c2ccccc2OC(F)(F)F)[nH]c(=O)c1Cl	-0.08	-19	nt	7	nt	nt	nt	nt
